In series [1] the test system is Human immunodeficiency virus 1. In words: Antiviral activity against HIV1 3B infected in human HOS cells after 72 hrs by luminescence assay in presence of alpha-acid glycoprotein and human serum albumin. It counts as functional, organism-based. The conditions noted are these: Human immunodeficiency virus 1, 3B. The method in brief:
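HOS LTR-luciferase viral assay (1 h compound pre-incubation, virus plus compound, 72 h, 37°C, luminescence) run with human serum albumin (45 mg/ml) with or without α-acid glycoprotein (1 mg/ml). Protein-free IC50 served as baseline for fold shift.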

The nature of series [2]: Half life in mouse at 3 mg/kg, po administered as single dose by liquid chromatography-mass spectroscopy. The conditions noted are these: in vivo. Further details: dose 3 mg/kg, route oral. It counts as ADME, organism-based.
Series [3] has as its system Human immunodeficiency virus 1. Nature of the series: Antiviral activity against HIV1 isolate 05-121771 assessed as inhibition of viral replication after 7 days by scintillation counting. Type of series: functional, organism-based. The conditions noted are these: Human immunodeficiency virus 1, isolate 05-121771, 168 h.
The test system of series [4] is Human immunodeficiency virus 1. In words: Antiviral activity against HIV1 isolate 05-121773 assessed as inhibition of viral replication after 7 days by scintillation counting. It counts as functional, organism-based. The conditions noted are these: Human immunodeficiency virus 1, isolate 05-121773, 168 h.
Series [5] deals with Cytochrome P450 2C9 (Homo sapiens, UniProt P11712). Nature of the series: Inhibition of CYP2C9 up to 30 uM. Type of series: ADME.
Cytochrome P450 2C9, sequence (P11712 whole entry): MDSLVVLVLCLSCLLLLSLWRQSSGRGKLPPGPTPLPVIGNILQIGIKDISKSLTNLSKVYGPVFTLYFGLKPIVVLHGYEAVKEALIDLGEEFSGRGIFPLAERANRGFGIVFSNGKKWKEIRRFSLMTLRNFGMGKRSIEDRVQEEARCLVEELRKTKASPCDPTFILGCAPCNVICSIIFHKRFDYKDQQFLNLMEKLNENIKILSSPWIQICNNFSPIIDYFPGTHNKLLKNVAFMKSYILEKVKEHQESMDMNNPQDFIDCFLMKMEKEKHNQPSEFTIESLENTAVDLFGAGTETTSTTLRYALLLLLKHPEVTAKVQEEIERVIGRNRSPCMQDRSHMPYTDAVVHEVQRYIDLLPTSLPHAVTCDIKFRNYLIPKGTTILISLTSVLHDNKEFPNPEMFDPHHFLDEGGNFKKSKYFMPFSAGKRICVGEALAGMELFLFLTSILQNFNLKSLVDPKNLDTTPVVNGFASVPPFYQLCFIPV
Series [6] is described as follows: Clearance in monkey at 1 mg/kg, iv administered as single dose after 24 hrs by liquid chromatography-mass spectroscopy. It counts as ADME, organism-based, Macaca mulatta. More on the design: dose 1 mg/kg, route intravenous. The conditions noted are these: rhesus monkey, in vivo. A digest of the protocol:
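Single intravenous dose of 1 mg/kg. Plasma was sampled at serial times over 24 h and measured by LC-MS/MS. Clearance was derived by pharmacokinetic analysis.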

The target in series [7] is Cytochrome P450 2C19 (Homo sapiens, UniProt P33261). Nature of the series: Inhibition of CYP2C19 up to 30 uM. It counts as ADME.
Cytochrome P450 2C19, sequence (P33261 whole entry): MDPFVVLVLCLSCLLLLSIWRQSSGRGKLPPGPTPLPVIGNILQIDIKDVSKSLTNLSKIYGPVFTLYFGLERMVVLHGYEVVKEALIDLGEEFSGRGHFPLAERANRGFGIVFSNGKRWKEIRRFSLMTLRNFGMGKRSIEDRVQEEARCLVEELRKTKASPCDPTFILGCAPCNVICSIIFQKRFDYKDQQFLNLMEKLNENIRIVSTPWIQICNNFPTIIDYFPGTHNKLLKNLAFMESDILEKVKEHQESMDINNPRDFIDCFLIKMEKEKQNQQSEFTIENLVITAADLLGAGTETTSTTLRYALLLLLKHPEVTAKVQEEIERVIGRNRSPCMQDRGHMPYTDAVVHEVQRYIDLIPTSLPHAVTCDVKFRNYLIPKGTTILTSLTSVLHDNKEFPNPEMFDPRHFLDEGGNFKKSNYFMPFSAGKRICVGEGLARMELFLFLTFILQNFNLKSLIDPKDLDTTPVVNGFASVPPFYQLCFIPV
Series [8] has as its target Voltage-gated inwardly rectifying potassium channel KCNH2 (Homo sapiens, UniProt Q12809). In words: Inhibition of human ERG up to 10 uM.
The subject of series [9] is Human immunodeficiency virus 1. In words: Antiviral activity against HIV1 isolate 05-121788 assessed as inhibition of viral replication after 7 days by scintillation counting. Type of series: functional, organism-based. The conditions noted are these: Human immunodeficiency virus 1, isolate 05-121788, 168 h.
The test system of series [10] is Human immunodeficiency virus 1. In words: Antiviral activity against HIV1 isolate 05-121790 assessed as inhibition of viral replication after 7 days by scintillation counting. As to conditions: Human immunodeficiency virus 1, isolate 05-121790, 168 h. It counts as functional, organism-based.
Series [11] concerns Human immunodeficiency virus 1. Nature of the series: Antiviral activity against HIV1 isolate 05-121786 assessed as inhibition of viral replication after 7 days by scintillation counting. Type of series: functional, organism-based. As to conditions: Human immunodeficiency virus 1, isolate 05-121786, 168 h.
Series [12] relates to Human immunodeficiency virus 1. In words: Antiviral activity against HIV1 isolate 05-121792 assessed as inhibition of viral replication after 7 days by scintillation counting. Type of series: functional, organism-based. As to conditions: Human immunodeficiency virus 1, isolate 05-121792, 168 h.
For series [13], the species on record is Cavia porcellus. Nature of the series: Inhibition of guinea pig ileum ACE at 30 uM. It counts as tissue-based. A digest of the protocol: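 Isolated guinea pig ileum preparation; ACE inhibition measured as maximal inhibition at 30 μM.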
The subject of series [14] is Human immunodeficiency virus 1. In words: Antiviral activity against HIV1 isolate 05-121800 assessed as inhibition of viral replication after 7 days by scintillation counting. It counts as functional, organism-based. The conditions noted are these: Human immunodeficiency virus 1, isolate 05-121800, 168 h.
Series [15] relates to Human immunodeficiency virus 1. In words: Antiviral activity against HIV1 isolate 05-121795 assessed as inhibition of viral replication after 7 days by scintillation counting. It counts as functional, organism-based. As to conditions: Human immunodeficiency virus 1, isolate 05-121795, 168 h.
For series [16], the system named is Human immunodeficiency virus 1. In words: Antiviral activity against HIV1 Bal infected in human HOS cells after 72 hrs by luminescence assay. Type of series: functional, organism-based. As to conditions: Human immunodeficiency virus 1, Bal. The method in brief: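 R5-tropic virus infection of HOS cells (hCXCR4/hCCR5/hCD4, LTR-luciferase reporter). Cells were plated in DMEM with 2% FCS overnight, pre-incubated with compound for 1 h, then given virus pre-mixed with compound. Incubation was 72 h at 37°C. Read-out was luciferase luminescence. IC50 from a four-parameter logistic fit.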

Series [17] deals with Human immunodeficiency virus 1. In words: Antiviral activity against HIV1 isolate 05-121778 assessed as inhibition of viral replication after 7 days by scintillation counting. It counts as functional, organism-based. As to conditions: Human immunodeficiency virus 1, isolate 05-121778, 168 h.

SMILES strings stand for the structures.

Voltage-gated inwardly rectifying potassium channel KCNH2, sequence (Q12809 whole entry): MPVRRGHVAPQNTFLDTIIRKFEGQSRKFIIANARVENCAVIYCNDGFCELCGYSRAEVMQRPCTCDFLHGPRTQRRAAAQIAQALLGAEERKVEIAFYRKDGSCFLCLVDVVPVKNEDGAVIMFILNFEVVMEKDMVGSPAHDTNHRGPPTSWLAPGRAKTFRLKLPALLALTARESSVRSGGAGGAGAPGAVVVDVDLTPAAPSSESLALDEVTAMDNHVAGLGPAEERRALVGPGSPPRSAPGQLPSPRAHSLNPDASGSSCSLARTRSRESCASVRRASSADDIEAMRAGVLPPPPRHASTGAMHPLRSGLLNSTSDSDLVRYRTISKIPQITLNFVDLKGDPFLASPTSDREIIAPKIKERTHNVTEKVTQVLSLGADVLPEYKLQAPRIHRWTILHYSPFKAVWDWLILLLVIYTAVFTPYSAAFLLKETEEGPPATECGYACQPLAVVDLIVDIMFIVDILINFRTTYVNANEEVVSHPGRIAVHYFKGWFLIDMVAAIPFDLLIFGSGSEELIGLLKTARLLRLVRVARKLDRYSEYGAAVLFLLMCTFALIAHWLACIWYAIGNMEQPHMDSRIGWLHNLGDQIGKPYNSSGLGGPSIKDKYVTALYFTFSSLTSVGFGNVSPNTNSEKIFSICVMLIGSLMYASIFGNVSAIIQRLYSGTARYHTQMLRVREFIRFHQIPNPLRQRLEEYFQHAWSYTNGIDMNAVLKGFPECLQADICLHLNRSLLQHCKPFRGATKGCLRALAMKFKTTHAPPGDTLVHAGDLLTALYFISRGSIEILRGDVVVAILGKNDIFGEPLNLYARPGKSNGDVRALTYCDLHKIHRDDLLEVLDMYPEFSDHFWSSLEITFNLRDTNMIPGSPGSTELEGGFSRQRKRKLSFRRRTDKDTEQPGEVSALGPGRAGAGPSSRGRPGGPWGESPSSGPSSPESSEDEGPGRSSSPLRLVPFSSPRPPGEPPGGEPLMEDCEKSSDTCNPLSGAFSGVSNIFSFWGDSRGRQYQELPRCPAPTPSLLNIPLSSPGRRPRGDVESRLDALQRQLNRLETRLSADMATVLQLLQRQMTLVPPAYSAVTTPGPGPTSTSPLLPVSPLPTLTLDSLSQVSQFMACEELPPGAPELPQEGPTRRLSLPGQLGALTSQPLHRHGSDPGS

The term IC50 denotes the midpoint of a concentration-inhibition curve. In general, half-life refers to the time needed for the level to fall by half in the phase considered. In general, clearance refers to the rate of elimination divided by the concentration. As usually defined, the inhibition is the change of the read-out against control, counted positive when it falls. As for `CN1CCN(c2cccc3nc(CN(C)[C@H]4CCCc5cccnc54)c(CO)n23)CC1`, the IC50 amounted to 3.14 nM in series [1]; 1 nM in series [3]; 1 nM in [4]; 1 nM in series [9]; 1 nM in series [10]; 1 nM in series [11]. In addition, the IC50 in [12] is 1 nM; in [14], 1 nM; in series [15], 1 nM; in [16], greater than 2500 nM; in series [17] it was 1 nM. Moreover, the half-life in series [2] was 4.1 h. The “inhibition (INH)” value in series [5], in series [7] and in [8] was “Not Active” in each case. This molecule yielded a clearance in [6] of 5.8 mL/min/kg. The inhibition in series [13] came to 26%.

The values above are taken from ChEMBL document CHEMBL1240366, “Blockade of X4-tropic HIV-1 cellular entry by GSK812397, a potent noncompetitive CXCR4 receptor antagonist” (Antimicrob Agents Chemother, 2010).
